Measured values taken from paper PMC6453127 (Biochimica et biophysica acta. General subjects, 2017).
Entries after “also recorded” stand apart in the source; their conditions may differ.

Assays:
Hsp90β [1] = molecular target: T1, Hsp90β (Homo sapiens, UniProt P08238); experiment: Competitive displacement of FITC-GA; assay type: binding; conditions: competitor 3 nM to 3 μM; 60 nM Hsp90β, 5 nM FITC-GA
Hsp70 = Hsp70 (Homo sapiens, UniProt P0DMV8); experiment: Transcreener ADP Hsp70 ATPase assay; assay type: biochemical; conditions: 0.5 μM Hsp70; up to 200 μM
Summary of the method: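 Stopped with EDTA stop-and-detect buffer containing ADP² antibody-IRDye QC-1 and 8 nM ADP Alexa594 tracer, 1 h at RT. Endpoint fluorescence intensity read. Three experiments, four-parameter logistic fit.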

His6-Hsp90β CTD = His6-Hsp90β CTD (Homo sapiens, UniProt P08238); experiment: BS3 crosslinking dimerization/oligomerization assay, His6-Hsp90β CTD; assay type: biochemical; conditions: for oligomerization state of His6-Hsp90β CTD (crosslinking): 2 μM protein, BS3 crosslinker
Hsp90β [2] = molecular target: T1, Hsp90β; experiment: Transcreener ADP Hsp90 ATPase assay; assay type: biochemical
GST-Hsp90α CTD [3] = molecular target: T2, GST-Hsp90α CTD (Homo sapiens, UniProt P07900); experiment: ADH aggregation; assay type: biochemical; conditions: for inhibition of Hsp90 CTD chaperone (anti-aggregation) activity, ADH aggregation assay: 40 μM compound, 500 nM Hsp90 CTD, 55 °C, end point 90 min
Summary of the method: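 Reaction: 6.2 μM equine ADH, with or without 500 nM GST-Hsp90α CTD and compound. Aggregation induced at 55 °C, read as absorbance at 360 nm every minute for 90 min. The 90-min endpoint was used, with the mean of ADH alone set to 100%. Three independent experiments.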

GST-Hsp90α CTD [4] = molecular target: T2, GST-Hsp90α CTD; experiment: ATP-agarose pulldown, Hsp90 CTD; assay type: binding; conditions: 200 μM compound, 6 μM CTD
GST-Hsp90α NTD = GST-Hsp90α NTD (Homo sapiens, UniProt P07900); experiment: BS3 crosslinking assay, GST-Hsp90α NTD; assay type: biochemical; conditions: 2 μM protein
Summary of the method: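 2 μM protein buffer-exchanged into 50 mM NaPO₄ and 150 mM NaCl, then preincubated with compound for 1 h at room temperature. BS3 added at 66–200 μM final for 1 h at RT, then quenched with 50 mM Tris-HCl pH 7.5 for 15 min. Boiled in SDS dye, run on 10% SDS-PAGE, western-blotted and probed with anti-GST antibody.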

full-length Hsp90α = full-length Hsp90α (Homo sapiens, UniProt P07900); experiment: BS3 crosslinking assay, full length Hsp90α; assay type: biochemical; conditions: 2 μM protein; BS3 crosslinker
Summary of the method: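 Full-length Hsp90α used at 2 μM in 50 mM NaPO₄ and 150 mM NaCl, preincubated with compound for 1 h at room temperature. BS3 crosslinker added at 66–200 μM final for 1 h at RT, then quenched with 50 mM Tris-HCl pH 7.5 for 15 min. Analysed by 10% SDS-PAGE and western blot.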

GST-Hsp90α CTD [5] = molecular target: T2, GST-Hsp90α CTD; experiment: BS3 crosslinking assay, GST-Hsp90α CTD; assay type: biochemical; conditions: 2 μM protein; NSC145366 10 μM to 100 μM
LNCaP cells = experiment: Western blot of Hsp90 clients and heat shock proteins in LNCaP cells; assay type: cell-based; conditions: 48 h
Summary of the method: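 ATCC LNCaP cells kept in ATCC-recommended medium, authenticated and used within 20 passages. Cells treated for 48 h, trypsinised, PBS-washed and lysed in RIPA with protease inhibitors, 1 mM PMSF, 0.1% Triton X-100 and 1 mM DTT. Protein measured by Bradford before western blot. Band intensities of treated samples expressed as percentage of vehicle.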

GST-Hsp90α CTD (626–732) = GST-Hsp90α CTD (626–732) (Homo sapiens, UniProt P07900); experiment: DARTs assay with GST-Hsp90α CTD; assay type: binding; conditions: 200 μM compound

Sequence of His6-Hsp90β CTD (P08238 530-724): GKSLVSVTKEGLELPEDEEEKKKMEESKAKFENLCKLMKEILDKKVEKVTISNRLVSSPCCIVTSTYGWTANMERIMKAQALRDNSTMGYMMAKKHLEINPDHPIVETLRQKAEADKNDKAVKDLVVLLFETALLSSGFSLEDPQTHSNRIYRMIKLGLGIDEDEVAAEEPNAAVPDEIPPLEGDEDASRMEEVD
T1 sequence (P08238 whole entry): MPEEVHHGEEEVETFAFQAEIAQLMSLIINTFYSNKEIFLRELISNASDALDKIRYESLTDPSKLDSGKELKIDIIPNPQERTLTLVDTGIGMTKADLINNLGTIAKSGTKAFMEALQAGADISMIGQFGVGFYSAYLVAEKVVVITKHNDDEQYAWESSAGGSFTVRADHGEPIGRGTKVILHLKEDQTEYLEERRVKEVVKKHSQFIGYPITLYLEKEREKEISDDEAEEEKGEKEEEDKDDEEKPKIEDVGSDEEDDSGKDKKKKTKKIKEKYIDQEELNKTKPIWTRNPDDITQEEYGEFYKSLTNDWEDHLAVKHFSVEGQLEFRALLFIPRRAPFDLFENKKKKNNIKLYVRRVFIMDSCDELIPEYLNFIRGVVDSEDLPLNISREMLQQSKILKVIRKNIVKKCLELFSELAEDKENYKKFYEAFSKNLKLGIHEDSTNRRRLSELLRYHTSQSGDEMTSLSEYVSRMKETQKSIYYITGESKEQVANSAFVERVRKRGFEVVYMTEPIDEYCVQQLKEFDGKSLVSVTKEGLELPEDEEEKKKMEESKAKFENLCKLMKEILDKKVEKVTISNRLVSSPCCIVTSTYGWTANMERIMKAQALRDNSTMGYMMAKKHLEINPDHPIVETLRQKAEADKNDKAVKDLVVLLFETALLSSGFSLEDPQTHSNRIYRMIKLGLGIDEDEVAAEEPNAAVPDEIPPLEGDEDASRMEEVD
Sequence of Hsp70 (P0DMV8 whole entry): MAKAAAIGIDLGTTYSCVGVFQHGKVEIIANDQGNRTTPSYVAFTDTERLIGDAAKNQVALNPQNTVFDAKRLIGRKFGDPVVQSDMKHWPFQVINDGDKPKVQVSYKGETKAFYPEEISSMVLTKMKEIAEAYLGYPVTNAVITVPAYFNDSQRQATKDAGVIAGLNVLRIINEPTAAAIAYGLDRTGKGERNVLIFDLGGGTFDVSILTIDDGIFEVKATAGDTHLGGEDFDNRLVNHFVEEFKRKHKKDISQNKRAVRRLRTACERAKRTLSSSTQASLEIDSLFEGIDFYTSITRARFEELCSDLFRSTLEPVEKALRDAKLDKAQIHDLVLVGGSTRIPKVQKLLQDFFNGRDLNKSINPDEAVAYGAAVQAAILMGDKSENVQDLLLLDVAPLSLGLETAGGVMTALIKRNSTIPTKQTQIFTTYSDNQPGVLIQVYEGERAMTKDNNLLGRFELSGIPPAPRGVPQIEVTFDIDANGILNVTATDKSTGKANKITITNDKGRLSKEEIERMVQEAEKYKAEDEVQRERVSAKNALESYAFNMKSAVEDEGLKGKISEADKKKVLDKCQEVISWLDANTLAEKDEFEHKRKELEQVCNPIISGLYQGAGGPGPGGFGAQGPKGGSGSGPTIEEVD

SMILES: CCNC(=O)c1noc(-c2cc(C(C)C)c(O)cc2O)c1-c1ccc(CN2CCOCC2)cc1 [AUY922]
- competition with FITC-GA binding to Hsp90β (Hsp90β [1]): compete with fluorescently labeled GA

SMILES: C=CCNC1=C2C[C@@H](C)C[C@H](OC)[C@H](O)[C@@H](C)/C=C(\C)[C@H](OC(N)=O)[C@@H](OC)/C=C\C=C(/C)C(=O)NC(=CC1=O)C2=O [Analog 17-AAG, reference compound]
- inhibition of Hsp70 ATPase function (Hsp70): no effect on Hsp70 ATPase function

SMILES: CC(C)(c1ccc(OCC(O)CN2CCOCC2)cc1)c1ccc(OCC(O)CN2CCOCC2)cc1 (stereo not shown) [Analog A1, 3,3’-((propane-2,2-diylbis(4,1-phenylene))bis(oxy))bis(1-mor-pholinopropan-2-ol)]
- oligomerization state of His6-Hsp90β CTD (crosslinking) (His6-Hsp90β CTD): CTD monomer band was eliminated

SMILES: CN1CCN(CC(O)COc2ccc(C(C)(C)c3ccc(OCC(O)CN4CCN(C)CC4)cc3)cc2)CC1 (stereo not shown) [Analog A2, 3,3’-((propane-2,2-diylbis(4,1-phenylene))bis(oxy))bis(1-(4-methylpiperazin-1-yl)propan-2-ol)]
- IC50 (Hsp90β [2]): ~216 µM
- oligomerization state of His6-Hsp90β CTD (crosslinking) (His6-Hsp90β CTD): CTD monomer band was eliminated

SMILES: CC(C)(c1ccc(OCC(O)CNCc2ccco2)cc1)c1ccc(OCC(O)CNCc2ccco2)cc1 (stereo not shown) [Analog A3, 3,3’-((propane-2,2-diylbis(4,1-phenylene))bis(oxy))bis(1-((fur-an-2-ylmethyl)amino)propan-2-ol)]
- oligomerization state of His6-Hsp90β CTD (crosslinking) (His6-Hsp90β CTD): oligomer formation was completely inhibited
- disruption of CTD dimer formation compared with Cm A1 (His6-Hsp90β CTD; His6-Hsp90β CTD, 200 μM BS3 (Fig. S10)): disrupt dimer formation more efficiently than Cm A1

SMILES: CC(C)CNCC(O)COc1ccc(C(C)(C)c2ccc(OCC(O)CNCC(C)C)cc2)cc1 (stereo not shown) [Analog A8, 3,3’-((propane-2,2-diylbis(4,1-phenylene))bis(oxy))bis(1-(iso-butylamino)propan-2-ol)]
- IC50 (Hsp90β [2]): ~262 µM
- oligomerization state of His6-Hsp90β CTD (crosslinking) (His6-Hsp90β CTD): CTD monomer band was eliminated

SMILES: CC(C)(c1ccc(OCC2CO2)cc1)c1ccc(OCC2CO2)cc1 (stereo not shown) [BADGE, bisphenol A diglycidyl ether]
- inhibition of Hsp90 CTD chaperone (anti-aggregation) activity, ADH aggregation assay (GST-Hsp90α CTD [3]): slight inhibition

SMILES: CC(C)(c1ccc(O)cc1)c1ccc(O)cc1 [BPA, Bisphenol A]
- IC50, Hsp90β ATPase function (Hsp90β [2]; 0.5 μM Hsp90β, 250 μM ATP, 37 °C 30 min): does not have a measurable IC50
- inhibition of Hsp90 CTD chaperone (anti-aggregation) activity, ADH aggregation assay (GST-Hsp90α CTD [3]): did not exhibit inhibition; also recorded: Minimal inhibition

SMILES: CO[C@H]1[C@H](OC(=O)c2ccc(C)[nH]2)[C@H](O)[C@@H](Oc2ccc3c(O)c(NC(=O)c4c[nH]c(C(=O)Nc5c(O)c6ccc(O[C@H]7OC(C)(C)[C@@H](OC)[C@H](OC(=O)c8ccc(C)[nH]8)[C@@H]7O)c(C)c6oc5=O)c4C)c(=O)oc3c2C)OC1(C)C [Cm A1, coumermycin A1, reference compound]
- inhibition of CTD binding to ATP-agarose (GST-Hsp90α CTD [4]): inhibits CTD binding to ATP
- oligomerization of GST-Hsp90α NTD (crosslinking) (GST-Hsp90α NTD): appears to decrease oligomerization of the NTD
- oligomerization state of His6-Hsp90β CTD (crosslinking) (His6-Hsp90β CTD): increases the level of monomeric Hsp90 CTD
- increase in ADH aggregation (GST-Hsp90α CTD [3]; 50 μM, positive control): ~ 40%
- oligomerization state of full-length Hsp90α (crosslinking) (full-length Hsp90α): slightly increases the monomer level of full-length Hsp90α
- oligomerization state of GST-Hsp90α CTD (crosslinking) (GST-Hsp90α CTD [5]): increases the level of CTD monomers

SMILES: COC1=C2C[C@@H](C)C[C@H](OC)[C@H](O)[C@@H](C)/C=C(\C)[C@H](OC(N)=O)[C@@H](OC)/C=C\C=C(/C)C(=O)NC(=CC1=O)C2=O [GA, geldanamycin, reference compound]
- induction of classical heat shock response (Hsp70, Hsp27, Hsp40) (LNCaP cells): did induce the classical heat shock response
- BRCA1 expression level compared to DMSO (LNCaP cells; GA control): 9%
- competition with FITC-GA binding to Hsp90β (Hsp90β [1]): compete with fluorescently labeled GA

SMILES: CO[C@@H]1[C@@H](O)[C@@H](O)[C@H](Oc2ccc3cc(NC(C)=O)c(=O)oc3c2C)OC1(C)C [KU-32, reference compound]
- protection of Hsp90 CTD from pronase degradation (DARTs) (GST-Hsp90α CTD (626–732)): protects the Hsp90 CTD from pronase degradation at levels comparable
